The source of these data is ChEMBL document CHEMBL3808379, “Isouronium and N-hydroxyguanidinium derivatives as Cell growth inhibitors: A comparative study” (Eur J Med Chem, 2016).

Series [1] can be described thus: Cytotoxicity in mouse NIH/3T3 cells assessed as induction of apoptosis at 50 to 100 uM after 72 hrs by propidium iodide staining-based flow cytometric analysis. The class given is cell-based. Particulars: nih3t3, 72 h. Put shortly:
(§1)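 Cells seeded at 6000 cells per cm² and left 24 h, then given compound at 50 or 100 μM or vehicle (1% ddH2O) for 72 h. Trypsinised, fixed overnight at −20 °C in ice-cold 70% EtOH/PBS, then PI-stained 30 min at 37 °C. 10,000 gated events per sample. Sub-diploid (<2N, M1) cells scored as apoptotic. Mean ± S.E.M., ≥3 experiments.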
In general terms: In flow cytometry, cells or beads pass a laser one at a time.

Series [2] can be described thus: Cytotoxicity against human HL60 cells assessed as cell viability reduction incubated for 72 hrs by alamar blue assay. It counts as functional, cell-based. Particulars: HL-60, 72 h. Put shortly: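 HL-60 cells in log phase, 40,000 per well, were treated in triplicate with compound at 10–100 µM (final, 1:100 from ddH2O stocks) or 1% ddH2O vehicle for 72 h at 37 °C. AlamarBlue was then added for 4.5 h in the dark and fluorescence read at ex 544/em 590 nm. Viability is blank-subtracted and expressed as % of vehicle. IC50 comes from a sigmoidal fit; ≥3 independent experiments.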
(Alamar Blue is a resazurin reagent that responds to reducing activity.)

Series [3] is described as follows: Cell cycle arrest in human HL60 cells assessed as accumulation at polyploid Gn phase at 50 uM after 24 hrs by propidium iodide staining-based flow cytometric analysis (reference value: 2.96 +/- 0.79%). It counts as functional. Particulars: HL-60.
The nature of series [4]: Cell cycle arrest in human HL60 cells assessed as accumulation at G0/G1 phase at 50 uM after 72 hrs by propidium iodide staining-based flow cytometric analysis (reference value: 59.5 +/- 1.5%). It counts as functional. Conditions: HL-60.
Series [5] in a line: Cell cycle arrest in human HL60 cells assessed as accumulation at pre-G1 phase at 50 uM after 72 hrs by propidium iodide staining-based flow cytometric analysis (reference value: 2.21 +/- 0.57%). Conditions: HL-60. It counts as functional.
Series [6] is described as follows: Cytotoxicity against mouse NIH/3T3 cells assessed as cell viability reduction at 50 to 100 uM incubated for 72 hrs by alamar blue-based fluorimetric assay. Conditions: nih3t3, 72 h. Put shortly: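 NIH/3T3 cells seeded at 10,000 cells/mL and left 24 h at 37 °C before treatment. Compound at 50 or 100 μM final for 72 h, vehicle 1% (v/v) ddH2O. AlamarBlue 10% (v/v) then added for 4.5 h in darkness at 37 °C. Fluorescence read at ex 544/em 590 nm, blank subtracted, expressed as % of vehicle control. Mean ± S.E.M., at least 3 experiments.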

Series [7] can be described thus: Cell cycle arrest in human HL60 cells assessed as accumulation at G2/M phase at 50 uM after 24 hrs by propidium iodide staining-based flow cytometric analysis (reference value: 16.73 +/- 0.59%). It counts as functional. Particulars: HL-60.
A short description of series [8]: Cell cycle arrest in human HL60 cells assessed as accumulation at pre-G1 phase at 50 uM after 24 hrs by propidium iodide staining-based flow cytometric analysis (reference value: 0.81 +/- 0.11%). Particulars: HL-60. The class given is functional.
The nature of series [9]: Cytotoxicity in human MCF10A cells assessed as induction of apoptosis at 50 to 100 uM after 72 hrs by propidium iodide staining-based flow cytometric analysis. It counts as cell-based. Particulars: mcf-10a. Put shortly: as §1
Series [10] in a line: Cell cycle arrest in human HL60 cells assessed as accumulation at G0/G1 phase at 50 uM after 48 hrs by propidium iodide staining-based flow cytometric analysis (reference value: 58.77 +/- 2.33%). The class given is functional. Conditions: HL-60.
A short description of series [11]: Binding affinity to salmon sperm DNA assessed as increase in thermal melting temperature by spectrophotometric analysis. Particulars: Salmonidae.
The nature of series [12]: Cell cycle arrest in human HL60 cells assessed as accumulation at pre-G1 phase at 50 uM after 48 hrs by propidium iodide staining-based flow cytometric analysis (reference value: 1.41 +/- 0.32%). It counts as functional. Particulars: HL-60.
Series [13] can be described thus: Cytotoxicity against human MCF10A cells assessed as cell viability reduction at 50 to 100 uM incubated for 72 hrs by alamar blue-based fluorimetric assay. Conditions: mcf-10a. In short, it runs like this: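 MCF-10A cells, 2000 per well, were allowed to attach for 24 h, then treated with 50 or 100 µM or with 1% ddH2O vehicle for 72 h. AlamarBlue (10% v/v) was added for 4.5 h at 37 °C in the dark and fluorescence read at ex 544/em 590 nm. Viability is expressed as % of vehicle after blank subtraction; mean ± S.E.M., ≥3 experiments.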

Series [14] in a line: Cell cycle arrest in human HL60 cells assessed as accumulation at G2/M phase at 50 uM after 48 hrs by propidium iodide staining-based flow cytometric analysis (reference value: 11.35 +/- 1.05%). Conditions: HL-60. The class given is functional.
Series [15] can be described thus: Cell cycle arrest in human HL60 cells assessed as accumulation at G0/G1 phase at 50 uM after 24 hrs by propidium iodide staining-based flow cytometric analysis (reference value: 56.05 +/- 1.4%). The class given is functional. Conditions: HL-60.
Series [16] has as its system HL-60. The experiment in a line: Induction of apoptosis in human HL60 cells at 100 uM after 72 hrs by propidium iodide staining-based flow cytometric analysis. It counts as functional. In short, it runs like this:
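HL-60 cells seeded at 200,000 cells/mL and treated 72 h, vehicle 1% (v/v) ddH2O. Harvested by centrifugation, fixed overnight in ice-cold 70% EtOH/PBS at −20 °C, then PI-stained 30 min at 37 °C. Flow cytometry of 10,000 gated events. Apoptosis taken from pre-G1 (<2N DNA) peak. Mean ± S.E.M., ≥3 experiments.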

The nature of series [17]: Cell cycle arrest in human HL60 cells assessed as accumulation at G2/M phase at 50 uM after 72 hrs by propidium iodide staining-based flow cytometric analysis (reference value: 10.53 +/- 0.81%). Particulars: HL-60. It counts as functional.
Series [18] in a line: Cell cycle arrest in human HL60 cells assessed as accumulation at S phase at 50 uM after 72 hrs by propidium iodide staining-based flow cytometric analysis (reference value: 23.58 +/- 1.38%). It counts as functional. Particulars: HL-60.
Series [19] can be described thus: Cytotoxicity against human Kelly cells assessed as cell viability reduction incubated for 72 hrs by alamar blue assay. It counts as functional, cell-based. In short, it runs like this: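 Kelly cells, 6000 per well, were allowed to attach for 24 h, then treated in triplicate at 0.1–100 µM final or with ddH2O vehicle for 72 h at 37 °C. AlamarBlue was added for 4.5 h in the dark and fluorescence read at ex 544/em 590 nm. Blank-subtracted % of vehicle; IC50 from a sigmoidal dose-response fit; ≥3 independent experiments.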

For series [20], the system named is HL-60. The experiment in a line: Induction of apoptosis in human HL60 cells assessed as caspase 3/7 activation at 50 to 100 uM after 48 hrs by caspase-glo luminescence assay relative to vehicle control. The class given is functional, cell-based. In short, it runs like this:
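HL-60 cells seeded at 20,000 cells/100 μl and treated 48 h with 0, 50 or 100 μM. Viability first measured by AlamarBlue. Cells then lysed with an equal volume of Caspase-Glo 3/7 reagent, shaken 1 h at room temperature in darkness, and luminescence read. Luminescence normalised to viability. Mean ± SEM, ≥3 experiments; P<0.05 taken as significant.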

Series [21] can be described thus: Cell cycle arrest in human HL60 cells assessed as accumulation at polyploid Gn phase at 50 uM after 72 hrs by propidium iodide staining-based flow cytometric analysis (reference value: 3.43 +/- 0.48%). It counts as functional. Conditions: HL-60.
Series [22] deals with HL-60. The experiment in a line: Induction of mitochondrial membrane depolarization in human HL60 cells at 50 to 100 uM after 48 hrs by JC1 staining-based flow cytometric analysis relative to vehicle control. It counts as functional, cell-based. In short, it runs like this:
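HL-60 cells at 200,000 cells/mL exposed 48 h to 0, 50 or 100 μM. Washed in PBS and stained with JC-1 (5 μM) 30 min at 37 °C. Resuspended in ice-cold PBS and read by flow cytometry: excitation 488 nm, emission 535 (green) and 595 nm (red). Rising green:red ratio scored as ΔΨm loss; % cells with loss reported. Mean ± SEM, ≥3 experiments.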

The nature of series [23]: Cell cycle arrest in human HL60 cells assessed as accumulation at S phase at 50 uM after 24 hrs by propidium iodide staining-based flow cytometric analysis (reference value: 24.46 +/- 1.15%). Conditions: HL-60. The class given is functional.
Series [24] can be described thus: Cell cycle arrest in human HL60 cells assessed as accumulation at S phase at 50 uM after 48 hrs by propidium iodide staining-based flow cytometric analysis (reference value: 24.29 +/- 1.37%). The class given is functional. Conditions: HL-60.
A short description of series [25]: Cell cycle arrest in human HL60 cells assessed as accumulation at polyploid Gn phase at 50 uM after 48 hrs by propidium iodide staining-based flow cytometric analysis (reference value: 3.02 +/- 0.56%). Particulars: HL-60. The class given is functional.
A short description of series [26]: Dissociation constant, pKa of the compound in 10 mM sodium phosphate buffer at pH 2 by UV spectroscopic analysis. The class given is physicochemical.

The source made the active and inactive calls. The rule behind the calls is not given here.

Usually IC50 stands for the concentration that inhibits the measured activity by half. In general, ΔTm refers to the shift of the melting midpoint relative to a reference. By pKa is commonly meant the pH at which an ionisable group is half protonated.

`N=C(N)Oc1ccc(Sc2ccc(O)cc2)cc1`: the Activity result in [1] was “Non-toxic”; in [3] it was 11.6%; in series [4], 18.2%; in [5], 39.9%; in series [6], “Toxic”; in [7], 52.4%. The Activity in [8] is 9%; in series [9] it was “Non-toxic”; in series [10] it was 12.7%; in [12], 55.5%; in series [13] it was “Non-toxic”; in series [14], 5.98%. Besides, the Activity in series [15] stood at 11.2%; in [16], 63.6%; in series [17], 8.67%; in [18], 16.2%; in series [21] it was 15.8%; in series [23], 14.9%. Moreover, the Activity in [24] came out at 10.4%; in series [25], 15.3%. For the same compound, the figures for the half-maximal inhibitory concentration (IC50) in series [2] and in series [19] were 52.9 µM and 33.9 µM, respectively. In series [11], the ΔTm came out at 2 °C. In addition, the outcome in [20] and in series [22] was Active.

Turning to `N=C(N)Oc1ccc(Oc2ccc(OC(=N)N)cc2)cc1`, the IC50 in series [2] is over 100 µM. Besides, in [26], the pKa turned out to be 10.4. Also, the thermal shift (ΔTm) in series [11] came out at 5 °C.
